Several values for one entry are separate records, joined by “and”; a condition that tells them apart may be missing. Equal entries are not always repeated.
Tested on: Fibroblast
Test: Multiplex assay against human fibroblast
Assay type: toxicity, cell-based
Method in brief: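 Values for tubulin, mitochondrial-mass and membrane-permeability phenotypes are per cents of cells with healthy nuclei. These cells were identified by CellPathfinder machine-learning gating of live cells that had been stained at seeding with Hoechst33342, BioTracker Green Microtubule Cytoskeleton Dye, MitoTracker Red and Annexin V Alexa Fluor 680 and imaged on a CQ1 microscope at 37°C and 5% CO2 after compound addition. The gating first set Hoechst high-intensity objects apart from normal cells, then split normal cells into healthy, pyknosed or fragmented nuclei, and pyknosed cells into mitotic or apoptotic.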

[1] = 12 h, 1 µM, compound concentration 1 uM
[2] = 12 h, 10 µM, compound concentration 10 uM
[3] = 24 h, 1 µM, compound concentration 1 uM
[4] = 24 h, 10 µM, compound concentration 10 uM
[5] = 48 h, 1 µM, compound concentration 1 uM
[6] = 48 h, 10 µM, compound concentration 10 uM

SMILES: COCCCN1CCC(NC(=O)c2cc(Cl)c(N)c3c2OCC3)CC1 [PRUCALOPRIDE]
- Population Apoptotic (%) [1]: 33% and 48%
- Population Fragmented Nuclei (%) [1]: 20% and 31%
- Population Healthy Nuclei (%) [1]: 62% and 48%
- Population Hoechst High Intensity Objects (%) [1]: 3% and 4%
- Population Membrane Permeable-Phenotype (%) [1]: 0% and 5%
- Population Mitochondria Different-Phenotype (%) [1]: 3% and 8%
- Population Mitotic Cells (%) [1]: 66% and 52%
- Population Normal (%) [1]: 96% and 95%
- Population Pyknosed Nuclei (%) [1]: 16% and 20%
- Population Tubulin-Different-Phenotype (%) [1]: 30% and 51%
- Total Cell Count [1]: 132 and 130
- Population Apoptotic (%) [2]: 30% and 35%
- Population Fragmented Nuclei (%) [2]: 12% and 28%
- Population Healthy Nuclei (%) [2]: 66% and 46%
- Population Hoechst High Intensity Objects (%) [2]: 0% and 11%
- Population Membrane Permeable-Phenotype (%) [2]: 1% and 7%
- Population Mitochondria Different-Phenotype (%) [2]: 7% and 3%
- Population Mitotic Cells (%) [2]: 70% and 64%
- Population Normal (%) [2]: 99% and 88%
- Population Pyknosed Nuclei (%) [2]: 20% and 25%
- Population Tubulin-Different-Phenotype (%) [2]: 31% and 55%
- Total Cell Count [2]: 144 and 153
- Population Apoptotic (%) [3]: 48% and 72%
- Population Fragmented Nuclei (%) [3]: 20% and 36%
- Population Healthy Nuclei (%) [3]: 57% and 49%
- Population Hoechst High Intensity Objects (%) [3]: 2% and 7%
- Population Membrane Permeable-Phenotype (%) [3]: 0% and 7%
- Population Mitochondria Different-Phenotype (%) [3]: 3% and 4%
- Population Mitotic Cells (%) [3]: 51% and 27%
- Population Normal (%) [3]: 97% and 92%
- Population Pyknosed Nuclei (%) [3]: 21% and 14%
- Population Tubulin-Different-Phenotype (%) [3]: 25% and 50%
- Total Cell Count [3]: 136 and 138
- Population Apoptotic (%) [4]: 63% and 30%
- Population Fragmented Nuclei (%) [4]: 10% and 24%
- Population Healthy Nuclei (%) [4]: 74% and 57%
- Population Hoechst High Intensity Objects (%) [4]: 6% and 5%
- Population Membrane Permeable-Phenotype (%) [4]: 1% and 11%
- Population Mitochondria Different-Phenotype (%) [4]: 6% and 3%
- Population Mitotic Cells (%) [4]: 36% and 69%
- Population Normal (%) [4]: 93% and 94%
- Population Pyknosed Nuclei (%) [4]: 15% and 18%
- Population Tubulin-Different-Phenotype (%) [4]: 30% and 56%
- Total Cell Count [4]: 128 and 148
- Population Apoptotic (%) [5]: 50%
- Population Fragmented Nuclei (%) [5]: 25% and 36%
- Population Healthy Nuclei (%) [5]: 60% and 49%
- Population Hoechst High Intensity Objects (%) [5]: 4% and 2%
- Population Membrane Permeable-Phenotype (%) [5]: 2% and 3%
- Population Mitochondria Different-Phenotype (%) [5]: 3% and 6%
- Population Mitotic Cells (%) [5]: 50%
- Population Normal (%) [5]: 95% and 97%
- Population Pyknosed Nuclei (%) [5]: 14% and 13%
- Population Tubulin-Different-Phenotype (%) [5]: 38% and 53%
- Total Cell Count [5]: 146 and 132
- Population Apoptotic (%) [6]: 64% and 62%
- Population Fragmented Nuclei (%) [6]: 22% and 34%
- Population Healthy Nuclei (%) [6]: 66% and 48%
- Population Hoechst High Intensity Objects (%) [6]: 2% and 6%
- Population Membrane Permeable-Phenotype (%) [6]: 1% and 7%
- Population Mitochondria Different-Phenotype (%) [6]: 6% and 7%
- Population Mitotic Cells (%) [6]: 35% and 37%
- Population Normal (%) [6]: 97% and 93%
- Population Pyknosed Nuclei (%) [6]: 10% and 17%
- Population Tubulin-Different-Phenotype (%) [6]: 38% and 57%
- Total Cell Count [6]: 136 and 146

SMILES: c1ccc2nc(N3CCNCC3)ccc2c1 [QUIPAZINE]
- Population Apoptotic (%) [1]: 13.95% and 10%
- Population Fragmented Nuclei (%) [1]: 15.05% and 6.28%
- Population Healthy Nuclei (%) [1]: 64.08% and 79.23%
- Population Hoechst High Intensity Objects (%) [1]: 0%
- Population Membrane Permeable-Phenotype (%) [1]: 2.27% and 0.61%
- Population Mitochondria Different-Phenotype (%) [1]: 9.09% and 6.71%
- Population Mitotic Cells (%) [1]: 86.05% and 90%
- Population Normal (%) [1]: 100%
- Population Pyknosed Nuclei (%) [1]: 20.87% and 14.49%
- Population Tubulin-Different-Phenotype (%) [1]: 9.09% and 19.51%
- Total Cell Count [1]: 206 and 207
- Population Fragmented Nuclei (%) [2]: 10.34% and 8.29%
- Population Healthy Nuclei (%) [2]: 70.94% and 74.63%
- Population Hoechst High Intensity Objects (%) [2]: 0%
- Population Membrane Permeable-Phenotype (%) [2]: 3.47% and 5.23%
- Population Mitotic Cells (%) [2]: 94.74% and 74.29%
- Population Normal (%) [2]: 100%
- Population Pyknosed Nuclei (%) [2]: 18.72% and 17.07%
- Population Tubulin-Different-Phenotype (%) [2]: 13.19% and 23.53%
- Total Cell Count [2]: 203 and 205
- Population Apoptotic (%) [3]: 15.79% and 12%
- Population Fragmented Nuclei (%) [3]: 7.37% and 6.28%
- Population Healthy Nuclei (%) [3]: 75.12% and 82.51%
- Population Hoechst High Intensity Objects (%) [3]: 0%
- Population Membrane Permeable-Phenotype (%) [3]: 4.91% and 2.72%
- Population Mitochondria Different-Phenotype (%) [3]: 6.75% and 7.61%
- Population Mitotic Cells (%) [3]: 84.21% and 88%
- Population Normal (%) [3]: 100%
- Population Pyknosed Nuclei (%) [3]: 17.51% and 11.21%
- Population Tubulin-Different-Phenotype (%) [3]: 11.04% and 17.93%
- Total Cell Count [3]: 217 and 223
- Population Apoptotic (%) [4]: 17.65% and 35.71%
- Population Fragmented Nuclei (%) [4]: 10.5% and 7.62%
- Population Healthy Nuclei (%) [4]: 73.97% and 79.82%
- Population Hoechst High Intensity Objects (%) [4]: 0%
- Population Membrane Permeable-Phenotype (%) [4]: 3.7% and 3.37%
- Population Mitochondria Different-Phenotype (%) [4]: 3.09% and 6.74%
- Population Mitotic Cells (%) [4]: 82.35% and 64.29%
- Population Normal (%) [4]: 100%
- Population Pyknosed Nuclei (%) [4]: 15.53% and 12.56%
- Population Tubulin-Different-Phenotype (%) [4]: 16.05% and 25.84%
- Total Cell Count [4]: 219 and 223
- Population Apoptotic (%) [5]: 57.14% and 58.33%
- Population Fragmented Nuclei (%) [5]: 12.6% and 5.91%
- Population Healthy Nuclei (%) [5]: 82.06% and 88.64%
- Population Hoechst High Intensity Objects (%) [5]: 0%
- Population Membrane Permeable-Phenotype (%) [5]: 2.33% and 4.1%
- Population Mitotic Cells (%) [5]: 42.86% and 41.67%
- Population Normal (%) [5]: 100%
- Population Pyknosed Nuclei (%) [5]: 5.34% and 5.45%
- Population Tubulin-Different-Phenotype (%) [5]: 4.19% and 11.79%
- Total Cell Count [5]: 262 and 220
- Population Apoptotic (%) [6]: 35.71% and 45%
- Population Fragmented Nuclei (%) [6]: 10.74% and 6.5%
- Population Healthy Nuclei (%) [6]: 84.07% and 85.37%
- Population Hoechst High Intensity Objects (%) [6]: 0%
- Population Membrane Permeable-Phenotype (%) [6]: 1.32% and 4.76%
- Population Mitochondria Different-Phenotype (%) [6]: 6.61% and 0.48%
- Population Mitotic Cells (%) [6]: 64.29% and 55%
- Population Normal (%) [6]: 100%
- Population Pyknosed Nuclei (%) [6]: 5.19% and 8.13%
- Total Cell Count [6]: 270 and 246
